Test results reported in ChEMBL document CHEMBL4339209, “Chemical modifications of imidazole-containing alkoxyamines increase C-ON bond homolysis rate: Effects on their cytotoxic properties in glioblastoma cells” (Bioorg Med Chem, 2019).
Activity calls are given as the source filed them. No cut-off for these calls is given here.

Experiments:
[1] = Half life in H2O/MeOH buffered with HCl/KCl at pH 2.2 in presence of alkyl radical scavenger TEMPOR by 31P[1H]-NMR analysis; type: physicochemical; details: for half-life: H2O/MeOH buffered with HCl/KCl
[2] = Stability in H2O/MeOH buffered with HCl/KCl at pH 2.2 assessed as temperature; type: physicochemical; details: buffer
[3] = Half life in H2O/MeOH buffered with Na2CO3/NaHCO3 at pH 10.3 in presence of alkyl radical scavenger TEMPOR by 31P[1H]-NMR analysis; type: physicochemical; details: for half-life: H2O/MeOH buffered with Na2CO3/NaHCO3, pH 10.3
[4] = Stability in H2O/MeOH buffered with Na2CO3/NaHCO3 at pH 10.3 assessed as temperature; type: physicochemical; details: buffer
U-87 MG = assay: Cytotoxicity against human U87MG cells assessed as reduction in cell survival measured after 72 hrs by MTT assay; type: functional, cell-based, U-87MG ATCC; details: for Activity: U-87MG ATCC
Procedure, shortened: (§1)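 MTT viability on 2D cultures, U87-MG in DMEM and U251-MG in EMEM with […], both with 10% FBS and Pen Strep. 5000 cells seeded, then 72 h exposure to 500, 250, 100, 50, 25, 10 and 5 μM (DMSO at most […]). MTT 0.5 mg/mL for 1 h, formazan in DMSO read at 550 nm. Survival as % of control. IC50 determined graphically. At least triplicate.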

[5] = Stability in H2O/MeOH buffered with HEPES/NaCl at pH 7.4 assessed as temperature; type: physicochemical; details: buffer
[6] = Dissociation constant, pKa of the compound in 1:1 v/v D2O/CD3OD by 1H-NMR spectrometric method; type: physicochemical; details: 1:1 v/v D2O/CD3OD; read-out: pKa
Procedure, shortened: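 Samples in D2O/CD3OD (1:1 v/v) were adjusted with DCl/NaOD to a series of pH* values, read on a meter calibrated with non-deuterated standards, and 1H-NMR was recorded at 400 MHz. Imidazole proton chemical shifts were plotted against pH* and fitted sigmoidally. The pKa* was converted by pH = 0.929 pH* + 0.42.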

[7] = n-octanol/phosphate buffered saline partition coefficient, log D of the compound at pH 7.4 by shake-flask method; type: physicochemical; details: n-octanol/phosphate buffered saline, read-out: logD
Procedure, shortened: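 Shake-flask partition between pre-saturated n-octanol and PBS at pH 7.4. The aqueous phase was quantified by RP-HPLC on a 4.6 × 50 mm column, eluting with CH3CN/H2O (each with 0.1% TFA) from 10:90 to 100:0 over 10 min.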

[8] = Half life in H2O/MeOH buffered with HEPES/NaCl at pH 7.4 in presence of alkyl radical scavenger TEMPOR by 31P[1H]-NMR analysis; type: physicochemical; details: for half-life: H2O/MeOH buffered with HEPES/NaCl
[9] = Stability in DMSO assessed as temperature; type: physicochemical
[10] = Stability in DMSO/TsOH assessed as temperature; type: physicochemical
U-251 [11] = assay: Cytotoxicity against human U251MG cells assessed as reduction in cell survival at IC50 measured after 72 hrs in presence of alkyl radical scavenger troxerutin by MTT assay; type: functional, cell-based
Procedure, shortened: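 U251-MG cells in EMEM (10% FBS, Pen Strep, […]) were exposed for 72 h to alkoxyamine together with an equal concentration of the alkyl radical scavenger troxerutin. Survival was read by MTT (0.5 mg/mL, 1 h, OD 550 nm) as % of control, and compared with alkoxyamine alone. At least triplicate.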

[12] = Drug homolysis in DMSO assessed as rate constant by measuring nitroxide level in presence of alkyl radical scavenger TEMPOR by 31P[1H]-NMR analysis
[13] = Drug homolysis in DMSO/TsOH assessed as activation energy in presence of alkyl radical scavenger TEMPOR by 31P[1H]-NMR analysis
[14] = Drug homolysis in DMSO assessed as activation energy in presence of alkyl radical scavenger TEMPOR by 31P[1H]-NMR analysis
U-251 [15] = assay: Cytotoxicity against human U251MG cells assessed as reduction in cell survival measured after 72 hrs by MTT assay; type: functional, cell-based; procedure, shortened: as §1
[16] = Drug homolysis in DMSO/TsOH assessed as rate constant by measuring nitroxide level in presence of alkyl radical scavenger TEMPOR by 31P[1H]-NMR analysis

SMILES	T [2]	half-life [3]	T [4]	IC50 (U-87 MG)	T [5]	pKa [6]	logD [7]	half-life [8]	half-life [1]	also measured
CCOP(=O)(OCC)C(N(OC(C)c1cn(C)cn1)C(C)(C)C)C(C)(C)C (stereo in doubt; form 1)	80 °C	1560 h	80 °C	25 to 380 µM	80 °C	6.76	3.5	792 h	–	t1/2 ([1]; buffer): 65 h
CCOP(=O)(OCC)C(N(OC(C)c1nccn1C)C(C)(C)C)C(C)(C)C (stereo in doubt; form 1)	60 °C	–	80 °C	25 to 380 µM	70 °C	6.28	3.4	–	2.4 h	t1/2 ([3]; buffer, pH 10.3): 130 h; t1/2 ([8]; buffer): 31 h
CCOP(=O)(OCC)C(N(OC(C)c1c[nH]cn1)C(C)(C)C)C(C)(C)C (stereo in doubt; form 1)	80 °C	408 h	80 °C	25 to 380 µM	80 °C	6.11	3.7	288 h	103 h	–
CCOP(=O)(OCC)C(N(OC(C)n1ccnc1)C(C)(C)C)C(C)(C)C (stereo in doubt; form 1) [listing 1 of 2 here]	–	–	–	25 to 380 µM	–	5.62	3.4	–	–	T [9]: 160 °C; T [10]: 160 °C
CCOP(=O)(OCC)C(N(OC(C)n1ccnc1)C(C)(C)C)C(C)(C)C (stereo in doubt; form 1) [listing 2 of 2 here]	–	–	–	–	–	–	–	–	–	Activity (U-251 [11]): Active; Kdiss [12]: 2.69 ×10⁻⁴ /s; Ea [13]: 34.1 kcal/mol; Ea [14]: 35.6 kcal/mol; Activity (U-87 MG): Dose-dependent effect; Activity (U-251 [15]): Dose-dependent effect; Kdiss [16]: 1.44 ×10⁻³ /s
CCOP(=O)(OCC)C(N(OC(C)c1ncc[nH]1)C(C)(C)C)C(C)(C)C (stereo in doubt; form 2)	60 °C	240 h	80 °C	25 to 380 µM	70 °C	6.09	3.6	60 h	4 h	–
CCOP(=O)(OCC)C(N(OC(C)n1ccnc1)C(C)(C)C)C(C)(C)C (stereo in doubt; form 2)	–	–	–	–	–	–	–	–	–	Activity (U-251 [11]): Active; Kdiss [12]: 8.02 ×10⁻⁴ /s; Ea [13]: 33.7 kcal/mol; Ea [14]: 34.6 kcal/mol; Activity (U-87 MG): Dose-dependent effect; Activity (U-251 [15]): Dose-dependent effect; Kdiss [16]: 2.45 ×10⁻³ /s
